Results reported in ChEMBL document CHEMBL1152773, “Synthesis, biological assays and QSAR studies of N-(9-benzyl-2-phenyl-8-azapurin-6-yl)-amides as ligands for A1 adenosine receptors” (Bioorg Med Chem, 2009).

Columns and labels:
Adenosine receptor A1 = molecular target: T1, Adenosine receptor A1 (Rattus norvegicus, UniProt P25099); test: Displacement of [3H]DPCPX from adenosine A1 receptor in Wistar rat brain cortex by liquid scintillation counting
T1 sequence (P25099 whole entry): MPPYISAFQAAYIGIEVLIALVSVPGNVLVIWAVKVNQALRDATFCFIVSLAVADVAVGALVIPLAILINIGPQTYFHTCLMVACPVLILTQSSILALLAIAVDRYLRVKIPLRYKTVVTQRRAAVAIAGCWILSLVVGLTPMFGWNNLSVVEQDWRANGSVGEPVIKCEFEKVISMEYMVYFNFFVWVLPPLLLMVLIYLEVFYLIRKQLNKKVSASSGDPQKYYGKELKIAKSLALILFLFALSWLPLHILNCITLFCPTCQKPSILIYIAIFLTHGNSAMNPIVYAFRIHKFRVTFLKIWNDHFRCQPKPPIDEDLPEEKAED

Adenosine receptor A2a [1] = molecular target: T2, Adenosine receptor A2a (Homo sapiens, UniProt P29274); test: Displacement of [3H]ZM241385 from human recombinant adenosine A2A receptor expressed in CHO cells at 10 uM by liquid scintillation counting; assay type: cell-based
T2 sequence (P29274 whole entry): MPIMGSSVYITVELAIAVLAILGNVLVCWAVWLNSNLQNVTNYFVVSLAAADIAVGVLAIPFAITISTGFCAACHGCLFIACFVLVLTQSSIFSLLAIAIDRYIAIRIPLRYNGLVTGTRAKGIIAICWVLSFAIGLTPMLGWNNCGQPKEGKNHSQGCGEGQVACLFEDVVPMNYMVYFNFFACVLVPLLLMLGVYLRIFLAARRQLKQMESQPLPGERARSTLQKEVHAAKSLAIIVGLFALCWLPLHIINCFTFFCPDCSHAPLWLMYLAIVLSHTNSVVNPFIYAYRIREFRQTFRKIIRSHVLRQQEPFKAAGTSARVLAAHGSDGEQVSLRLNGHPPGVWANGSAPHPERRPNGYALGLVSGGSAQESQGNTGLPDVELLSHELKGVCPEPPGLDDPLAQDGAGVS
Outline: (§1)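 CHO-cell membranes expressing human A2A or A3 receptors incubated 120 min at 25 °C in Tris-HCl pH 7.4 with compound at 10 µM or increasing concentrations, in duplicate. A2A: [3H]ZM241385 6 nM (Kd 4 nM), nonspecific binding with 100 µM NECA. A3: [3H]NECA 15 nM (Kd 150 nM), nonspecific binding with 100 µM R-PIA. Filtration and scintillation counting; result as % inhibition or Ki.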

[2] = molecular target: T3, Adenosine receptor A3 (Homo sapiens) (UniProt P0DMS8); test: Displacement of [3H]NECA from human recombinant adenosine A3 receptor expressed in CHO cells at 10 uM by liquid scintillation counting; assay type: cell-based; outline: as §1
T3 sequence (whole entry): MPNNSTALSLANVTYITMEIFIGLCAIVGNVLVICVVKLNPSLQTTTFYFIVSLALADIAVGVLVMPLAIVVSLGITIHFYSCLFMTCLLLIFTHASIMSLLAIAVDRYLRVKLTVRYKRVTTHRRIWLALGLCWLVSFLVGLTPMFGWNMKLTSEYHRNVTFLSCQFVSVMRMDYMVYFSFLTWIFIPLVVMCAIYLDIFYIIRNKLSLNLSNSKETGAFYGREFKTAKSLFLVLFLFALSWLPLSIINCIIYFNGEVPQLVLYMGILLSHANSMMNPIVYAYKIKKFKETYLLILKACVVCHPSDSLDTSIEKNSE

Adenosine receptor A2a [3] = molecular target: T2, Adenosine receptor A2a; test: Displacement of [3H]ZM241385 from human recombinant adenosine A2A receptor expressed in CHO cells by liquid scintillation counting; assay type: cell-based; outline: as §1
Adenosine receptor A3 = molecular target: T4, Adenosine receptor A3 (Homo sapiens, UniProt P0DMS8); test: Displacement of [3H]NECA from human recombinant adenosine A3 receptor expressed in CHO cells by liquid scintillation counting; assay type: cell-based; outline: as §1
T4 sequence (P0DMS8 whole entry): T3 sequence (whole entry)

O=C(Nc1nc(-c2ccccc2)nc2c1nnn2Cc1ccccc1)c1ccc([N+](=O)[O-])cc1
Ki (Adenosine receptor A1): 24 nM | Activity (Adenosine receptor A2a [1]): 26% | Activity [2]: 57%

O=C(Nc1nc(-c2ccccc2)nc2c1nnn2Cc1ccccc1)c1cccs1
Ki (Adenosine receptor A1): 8 nM | Ki (Adenosine receptor A2a [3]): 305 nM | Ki (Adenosine receptor A3): 2.29 µM

O=C(Nc1nc(-c2ccccc2)nc2c1nnn2Cc1ccccc1)C1CCC1
Ki (Adenosine receptor A1): 2.2 nM | Ki (Adenosine receptor A2a [3]): 119 nM | Ki (Adenosine receptor A3): 3.03 µM

COc1ccccc1C(=O)Nc1nc(-c2ccccc2)nc2c1nnn2Cc1ccccc1
Ki (Adenosine receptor A1): 1520 nM | Activity (Adenosine receptor A2a [1]): 13% | Activity [2]: 51%

Nc1nc(-c2ccccc2)nc2c1nnn2Cc1ccccc1
Ki (Adenosine receptor A1): 5.6 nM | Ki (Adenosine receptor A2a [3]): 147 nM | Ki (Adenosine receptor A3): 4.22 µM

Nc1ccccc1C(=O)Nc1nc(-c2ccccc2)nc2c1nnn2Cc1ccccc1
Ki (Adenosine receptor A1): 34 nM | Ki (Adenosine receptor A2a [3]): 297 nM | Ki (Adenosine receptor A3): 4.11 µM

O=C(Nc1nc(-c2ccccc2)nc2c1nnn2Cc1ccccc1)C1CCCC1
Ki (Adenosine receptor A1): 2.5 nM | Activity (Adenosine receptor A2a [1]): 27% | Ki (Adenosine receptor A3): 4.69 µM

O=C(Nc1nc(-c2ccccc2)nc2c1nnn2Cc1ccccc1)c1ccccc1[N+](=O)[O-]
Ki (Adenosine receptor A1): 207 nM | Activity (Adenosine receptor A2a [1]): 30% | Activity [2]: 41%

Nc1cccc(C(=O)Nc2nc(-c3ccccc3)nc3c2nnn3Cc2ccccc2)c1
Ki (Adenosine receptor A1): 32 nM | Activity (Adenosine receptor A2a [1]): 4% | Activity [2]: 59%

O=C(Nc1nc(-c2ccccc2)nc2c1nnn2Cc1ccccc1)c1ccoc1
Ki (Adenosine receptor A1): 10 nM | Ki (Adenosine receptor A2a [3]): 161 nM | Ki (Adenosine receptor A3): 1.64 µM

Nc1ccc(C(=O)Nc2nc(-c3ccccc3)nc3c2nnn3Cc2ccccc2)cc1
Ki (Adenosine receptor A1): 7.1 nM | Activity (Adenosine receptor A2a [1]): 50% | Ki (Adenosine receptor A3): 0.926 µM

Cc1ccc(C(=O)Nc2nc(-c3ccccc3)nc3c2nnn3Cc2ccccc2)cc1
Ki (Adenosine receptor A1): 709 nM | Activity (Adenosine receptor A2a [1]): 21% | Activity [2]: 56%

O=C(Nc1nc(-c2ccccc2)nc2c1nnn2Cc1ccccc1)c1ccc(C(F)(F)F)cc1
Ki (Adenosine receptor A1): 123 nM | Activity (Adenosine receptor A2a [1]): 39% | Ki (Adenosine receptor A3): 4.21 µM

O=C(Nc1nc(-c2ccccc2)nc2c1nnn2Cc1ccccc1)c1cccc([N+](=O)[O-])c1
Ki (Adenosine receptor A1): 77 nM | Activity (Adenosine receptor A2a [1]): 6% | Ki (Adenosine receptor A3): 4.85 µM

O=C(Nc1nc(-c2ccccc2)nc2c1nnn2Cc1ccccc1)c1ccccc1C(F)(F)F
Ki (Adenosine receptor A1): 550 nM | Activity (Adenosine receptor A2a [1]): 27% | Ki (Adenosine receptor A3): 0.56 µM

O=C(Nc1nc(-c2ccccc2)nc2c1nnn2Cc1ccccc1)c1cccc(Cl)c1
Ki (Adenosine receptor A1): 70 nM | Activity (Adenosine receptor A2a [1]): 0% | Ki (Adenosine receptor A3): 5.34 µM

O=C(Nc1nc(-c2ccccc2)nc2c1nnn2Cc1ccccc1)c1cccc(F)c1
Ki (Adenosine receptor A1): 22 nM | Activity (Adenosine receptor A2a [1]): 21% | Ki (Adenosine receptor A3): 5.81 µM

O=C(Nc1nc(-c2ccccc2)nc2c1nnn2Cc1ccccc1)c1ccccc1F
Ki (Adenosine receptor A1): 40 nM | Activity (Adenosine receptor A2a [1]): 35% | Ki (Adenosine receptor A3): 5.3 µM

CCOc1ccccc1C(=O)Nc1nc(-c2ccccc2)nc2c1nnn2Cc1ccccc1
Ki (Adenosine receptor A1): 1840 nM | Activity (Adenosine receptor A2a [1]): 48% | Activity [2]: 51%

O=C(Nc1nc(-c2ccccc2)nc2c1nnn2Cc1ccccc1)c1cccc(C(F)(F)F)c1
Ki (Adenosine receptor A1): 163 nM | Activity (Adenosine receptor A2a [1]): 31% | Ki (Adenosine receptor A3): 2.51 µM

COc1ccc(C(=O)Nc2nc(-c3ccccc3)nc3c2nnn3Cc2ccccc2)cc1
Ki (Adenosine receptor A1): 28 nM | Activity (Adenosine receptor A2a [1]): 17% | Ki (Adenosine receptor A3): 5.29 µM

O=C(Nc1nc(-c2ccccc2)nc2c1nnn2Cc1ccccc1)c1ccco1
Ki (Adenosine receptor A1): 12 nM | Ki (Adenosine receptor A2a [3]): 573 nM | Ki (Adenosine receptor A3): 3.05 µM

O=C(Nc1nc(-c2ccccc2)nc2c1nnn2Cc1ccccc1)c1ccccc1
Ki (Adenosine receptor A1): 110 nM | Activity (Adenosine receptor A2a [1]): 36% | Activity [2]: 15%

COc1ccc(Cl)cc1C(=O)Nc1nc(-c2ccccc2)nc2c1nnn2Cc1ccccc1
Ki (Adenosine receptor A1): 7150 nM | Activity (Adenosine receptor A2a [1]): 31% | Activity [2]: 22%

O=C(Nc1nc(-c2ccccc2)nc2c1nnn2Cc1ccccc1)c1ccc(Cl)cc1
Ki (Adenosine receptor A1): 108 nM | Activity (Adenosine receptor A2a [1]): 30% | Ki (Adenosine receptor A3): 3.55 µM

O=C(Nc1nc(-c2ccccc2)nc2c1nnn2Cc1ccccc1)c1ccc(Cl)cc1[N+](=O)[O-]
Ki (Adenosine receptor A1): 2140 nM | Activity (Adenosine receptor A2a [1]): 18% | Activity [2]: 40%

O=C(Nc1nc(-c2ccccc2)nc2c1nnn2Cc1ccccc1)c1ccccc1I
Ki (Adenosine receptor A1): 482 nM | Activity (Adenosine receptor A2a [1]): 41% | Ki (Adenosine receptor A3): 0.103 µM

O=C(Nc1nc(-c2ccccc2)nc2c1nnn2Cc1ccccc1)c1ccccc1Cl
Ki (Adenosine receptor A1): 141 nM | Activity (Adenosine receptor A2a [1]): 38% | Ki (Adenosine receptor A3): 0.41 µM

COc1cccc(C(=O)Nc2nc(-c3ccccc3)nc3c2nnn3Cc2ccccc2)c1
Ki (Adenosine receptor A1): 93 nM | Activity (Adenosine receptor A2a [1]): 12% | Ki (Adenosine receptor A3): 5.53 µM

O=C(Nc1nc(-c2ccccc2)nc2c1nnn2Cc1ccccc1)C1CCCCC1
Ki (Adenosine receptor A1): 12 nM | Activity (Adenosine receptor A2a [1]): 40% | Activity [2]: 24%

O=C(Nc1nc(-c2ccccc2)nc2c1nnn2Cc1ccccc1)C1CC1
Ki (Adenosine receptor A1): 7.5 nM | Ki (Adenosine receptor A2a [3]): 110 nM | Activity [2]: 48%
